Only a selection was taken, and hits are over-represented in it overall.
CHOP inh: blocks CHOP induction under ER stress; CHO-K1 CHOP-promoter luciferase, tunicamycin-induced, 15-18 h; inhibition, % at 10 µM; 220,000 tested, 3.8% active;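 active means compounds that reduced the stress-induced luciferase reporter signal by more than about 70% of percent inhibition, limit read from the data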;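 further: 0% = tunicamycin plus vehicle and 100% = wells without tunicamycin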
XBP1 UPR activ: activators of adaptive arm of unfolded protein response (XBP1) | CHO-XBP1 luciferase reporter, IRE1-XBP1 UPR activation, luminescence; percent of tunicamycin response, DMSO as zero | activation, % at 20 µM | 330,000 tested, 0.33% active | AID 463104;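 active means versus positive control, 20 µM dose yields 30% or more activation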;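 further: 100% = tunicamycin at 10 µg/mL and 0% = DMSO only wells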
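assay system = CHO-XBP1 luciferase reporter cells | amount = 1000 cells/well | buffer or medium = F12 plus 10% FBS | compound dosing = single point, 20 µM final compound, 1% DMSO | incubation = 16-18 h cell attachment at 37 °C, then 6 h compound exposure | detection = Steady-Glo luminescence read | controls = tunicamycin 10 µg/mL and vehicle-only wells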
UPR CHOP act: activators of apoptotic arm of unfolded protein response (CHOP); CHO-CHOP luciferase reporter, UPR activation, luminescence; percent of tunicamycin response over DMSO baseline; activation, % at 10 µM; 330,000 tested, 0.34% active; AID 449763;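 active means at 10 µM dose, activation of 40% or more, normalized to positive control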;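 further: 100% = tunicamycin at 10 µg/mL and 0% = DMSO alone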
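Assay system: CHO-CHOP cells, stable luciferase reporter of PERK-eIF2a-CHOP signalling / Buffer or medium: F12 plus 10% serum / Compound dosing: one dose, 10 µM in 0.5% DMSO / Times: 6 h compound treatment, 37 °C / Technique: luciferase luminescence / Read-out: % reporter activation, DMSO baseline versus tunicamycin full activation / Benchmarks: tunicamycin and DMSO controls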
hiPSC survival: enhancers of human iPSC single-cell survival. hiPSC single-cell survival, ATPlite luminescence; 100% = ROCK inhibitor wells, 0% = DMSO. survival enhancement, % at 20 µM. 360,000 tested, 0.044% active. AID 602274; in the data active means survival enhancement above about 18%;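 further: cells exposed to compounds for 16 hours before the ATP read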
Cardio protect: protects H9c2 cardiomyocytes from peroxide injury | AID 588492 | H2O2 injury protection, ATPLite, 2 h | 360,000 tested, 0.63% active | protection from H2O2 cell death, % at 20 µM;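 active means compounds giving at least 50% protection of heart cells from peroxide-induced death in the single-dose screen, raw or plate-pattern-corrected value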;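 further: 0% = DMSO wells with peroxide and 100% = DMSO wells without peroxide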
The depositor's hits bear a star; x = no result given.

SMILES	CHOP inh	XBP1 UPR activ	UPR CHOP act	hiPSC survival	Cardio protect
Cc1cccc(NC(=O)c2cc3ccccc3oc2=O)c1	x	-6	0	-1	-14
COc1ccccc1-c1nnc(NC(=O)c2ccc(S(=O)(=O)N(C)C)cc2)o1	85*	-1	3	5	23
Cc1cc(NC(=O)c2c(F)cccc2Cl)n(-c2nc3ccccc3[nH]2)n1	75*	0	-2	-3	38
Cc1ccc(N=Cc2ccccc2O)cc1Cl	x	x	x	-2	4
CCOc1ccccc1C1C(C#N)=C(SCC(=O)OC)NC(=O)C1C(=O)OC (stereo not given)	80*	-1	3	0	15
COc1cc(OC)c2c(-c3ccccc3)cc(=O)oc2c1C(CCN1CCCC1)c1ccc2c(c1)OCO2 (stereo not given)	-24	6	3	-6	5
CCOC(=O)NC(NCc1cccc(C(F)(F)F)c1)(C(F)(F)F)C(F)(F)F	34	-4	0	-1	-6
NC(=S)n1[nH]c(-c2ccc([N+](=O)[O-])cc2)c(N=Nc2ccccc2[N+](=O)[O-])c1=O	85*	x	x	-1	-21
CC(=O)c1cccc(-c2cnc3c(NC=O)cc(-c4ccccc4)cn23)c1	x	x	x	12	30
CCN(CC)c1ccc(C2C(C(=O)OC(C)C)C(=O)CC(C)(O)C2C(=O)OC(C)C)cc1 (stereo not given)	1	-2	2	-5	75*
CCCNC(=O)c1cc(C2CCCCN2C(=O)c2ccc(C(C)C)cc2)on1 (stereo not given)	x	x	x	-3	-16
CCCCN(CCCC)S(=O)(=O)c1ccc(C(=O)Nc2nnc(CSC)o2)cc1	27	-3	7	0	50*
CCCn1c(CN(Cc2ccccc2)Cc2ccccc2)nc2c1c(=O)n(C)c(=O)n2C	92*	-1	1	0	3
Cc1cc(C)cc(Oc2nc(C(F)(F)F)nc3ccccc23)c1	72*	-1	0	-4	-22
Cc1cccc(C(=O)N[C@H](C(=O)Nc2cc(S(=O)(=O)N3CCCCC3)ccc2C)C(C)C)c1	17	-4	2	0	3
O=C(O)CSc1cc(C(=O)c2ccccc2O)cn2c(=O)c3c4c(sc3nc12)CCCC4	89*	x	x	0	-7
CCN(CC)S(=O)(=O)c1ccc(N2CCOCC2)c(NC(=O)c2[nH]c(C)c(C(C)=O)c2C)c1	x	3	2	0	48
COc1cc(NC(=O)c2cccnc2)ccc1-c1cc2ccccc2oc1=O	77*	-2	2	x	x
Cn1nc(-c2ccccc2)c(C(O)c2ccccc2C(F)(F)F)c1Cl (stereo not given)	-8	-1	-1	22*	1
CC(=O)c1cccc(NC(=O)CSc2nnc(-c3ccc(S(=O)(=O)N4CCCC4)cc3)o2)c1	-5	1	2	1	10
Cc1ccc([C@H]2C[C@@H](O)[C@H](n3cc(C4CC4)nn3)CN2C(=O)C2CCCCC2)cc1	x	x	x	-1	5
O=C(Cn1cnc([N+](=O)[O-])n1)N/N=C/c1ccccc1O	43	-2	-1	1	64*
Cc1ccc(C2CC(C(F)F)n3ncc(C(=O)Nc4cnn(Cc5ccccc5C)c4)c3N2)cc1 (stereo not given)	73*	-9	3	6	-37
COc1cc(/C=C(/C#N)c2nc3ccccc3[nH]2)ccc1Oc1ncccc1[N+](=O)[O-]	92*	21	11	-2	-3
c1coc(-c2nnc3sc(Cc4cccs4)nn23)c1	-2	1	-1	5	65*
SMILES	CHOP inh	XBP1 UPR activ	UPR CHOP act	hiPSC survival	Cardio protect
CC[N+](CC)=N/N=C1\C=CC[N+]([O-])=C1	x	x	x	1	x
Cc1ccc(C(=O)Nc2cccc(C(F)(F)F)c2)cc1Nc1cncnc1	x	0	1	8	31
C/C(=N\NC(=O)c1ccc([N+](=O)[O-])cc1Cl)c1ccccc1	83*	6	4	-1	-7
O=S(=O)(c1ccc(Cl)cc1)c1cc(O)ccc1O	x	-4	1	-1	56*
COc1cc(NC(=O)CSc2ccc(-c3ccccn3)nn2)cc(OC)c1	x	-4	0	0	70*
CCn1cc(C(=O)O)c(=O)c2cc(F)c(N3CCN(S(=O)(=O)c4ccc(Br)cc4)CC3)cc21	76*	12	7	x	x
CCC(=NNS(=O)(=O)c1ccc(C)cc1)c1ccc(OC)c(C)c1	x	x	x	3	-2
CCn1c(O)c(/C=N/N=C2CCCC2)c2ccc(C3=NNC(=O)CC3)cc21	21	2	1	1	57*
COc1ccc(-c2nn(-c3ccccc3)cc2/C=C/C(=O)N2CCN(c3ccccn3)CC2)cc1	22	-1	0	-1	68*
Cc1ccc(NC(=O)CN2C(=O)NC3(CCCc4ccccc43)C2=O)c([N+](=O)[O-])c1 (stereo not given)	x	-4	2	-1	2
O=c1cc(-c2ccc(O)c(O)c2)oc2cc(O)cc(O)c12	20	9	4	-2	62*
Cc1c(NC(=O)c2ccc(NS(=O)(=O)c3ccc(F)c(F)c3)cc2)c(=O)n(-c2ccccc2)n1C	x	-1	1	0	4
Cc1ccc(CN=c2c([N+](=O)[O-])nn(-c3cccc(C)c3)n2O)cc1	13	0	3	-1	0
O=C(CSc1nnc(C23CC4CC(CC(C4)C2)C3)o1)Nc1ccc(N2CCOCC2)c(Cl)c1	76*	-2	2	2	-4
CC(C)(NO)/C(=N\O)c1ccccc1	72*	-1	-4	-3	6
O=C(CCCCl)NC(=S)Nc1cc(C(F)(F)F)ccc1N1CCOCC1	81*	1	0	-1	-18
O=C(CCSc1nc2ccccc2s1)N/N=C/c1c(O)ccc2ccccc12	56	-3	-3	-2	54*
COc1cc(NS(=O)(=O)c2ccc(C)cc2)c2ncccc2c1	x	-4	111*	0	24
O=C(Nc1ccc(C(F)(F)F)cc1)c1cc(S(=O)(=O)NCC2COc3ccccc3O2)ccc1F (stereo not given)	82*	-2	-1	-2	-27
COc1ccccc1-c1cccc(-c2nc(C(=O)N3CCCCC3)cc3c2[C@@H](CCO)N(S(=O)C(C)(C)C)C3)c1 (stereo not given in full)	x	x	x	2	2
Cc1c(N=Cc2cc(Br)cc(Br)c2O)cccc1C(=O)O	41	-6	-2	-3	62*
COc1ccc(Cl)cc1NC(=O)CN(C)C(=O)c1cc2ccccc2cc1O	x	-1	1	0	-4
CCN1C(=O)[C@H]2[C@@H](c3ccc(-c4ccccc4)cc3)N3CCCC[C@@]3(C(=O)OC)[C@H]2C1=O	x	-1	0	0	-13
O=C(c1ccccc1)c1nn(-c2ccc(Cl)cc2)c(=O)cc1C(F)(F)F	90*	2	8	-2	-13
Cc1c(C#N)c(N)nc2c3c(sc12)NC(=O)CC3c1ccc(Cl)cc1 (stereo not given)	101*	8	4	1	50*
CCCCNC(=O)C1(C)CCCCCN1Cc1cc2ccccc2o1 (stereo not given)	x	x	x	0	3
COc1cc2ccccc2cc1C(=O)N(CCN(C)C)c1nc2c(C)cccc2s1	x	-5	0	0	-10
O=[N+]([O-])c1ccc(O)c(/C=N/Nc2ccc(Cl)nn2)c1	75*	5	19	-3	34
O=C(NC1CCCC1)C1c2ccccc2OCC(=O)N1Cc1ccco1 (stereo not given)	x	x	x	1	x
Cc1cc(=O)[nH]c(N=N/C(=N/Nc2ccc(O)cc2)c2ccccc2)n1	50	0	3	2	49
